Reference: ChEMBL document CHEMBL4376856, “Discovery of N-(4-Aminobutyl)-N'-(2-methoxyethyl)guanidine as the First Selective, Nonamino Acid, Catalytic Site Inhibitor of Human Dimethylarginine Dimethylaminohydrolase-1 (hDDAH-1)” (J Med Chem, 2020)

How the values were obtained:
[1] = molecular target: T1, Nitric oxide synthase 3 (Homo sapiens) (UniProt P29474); experiment: Inhibition of endothelial NOS (unknown origin) assessed as formation of methemoglobin from oxyhemoglobin at 1 mM using L-arginine as substrate in presence of oxyhemoglobin and NADPH by UV-vis spectrophotometry relative to control
T1 sequence (whole entry): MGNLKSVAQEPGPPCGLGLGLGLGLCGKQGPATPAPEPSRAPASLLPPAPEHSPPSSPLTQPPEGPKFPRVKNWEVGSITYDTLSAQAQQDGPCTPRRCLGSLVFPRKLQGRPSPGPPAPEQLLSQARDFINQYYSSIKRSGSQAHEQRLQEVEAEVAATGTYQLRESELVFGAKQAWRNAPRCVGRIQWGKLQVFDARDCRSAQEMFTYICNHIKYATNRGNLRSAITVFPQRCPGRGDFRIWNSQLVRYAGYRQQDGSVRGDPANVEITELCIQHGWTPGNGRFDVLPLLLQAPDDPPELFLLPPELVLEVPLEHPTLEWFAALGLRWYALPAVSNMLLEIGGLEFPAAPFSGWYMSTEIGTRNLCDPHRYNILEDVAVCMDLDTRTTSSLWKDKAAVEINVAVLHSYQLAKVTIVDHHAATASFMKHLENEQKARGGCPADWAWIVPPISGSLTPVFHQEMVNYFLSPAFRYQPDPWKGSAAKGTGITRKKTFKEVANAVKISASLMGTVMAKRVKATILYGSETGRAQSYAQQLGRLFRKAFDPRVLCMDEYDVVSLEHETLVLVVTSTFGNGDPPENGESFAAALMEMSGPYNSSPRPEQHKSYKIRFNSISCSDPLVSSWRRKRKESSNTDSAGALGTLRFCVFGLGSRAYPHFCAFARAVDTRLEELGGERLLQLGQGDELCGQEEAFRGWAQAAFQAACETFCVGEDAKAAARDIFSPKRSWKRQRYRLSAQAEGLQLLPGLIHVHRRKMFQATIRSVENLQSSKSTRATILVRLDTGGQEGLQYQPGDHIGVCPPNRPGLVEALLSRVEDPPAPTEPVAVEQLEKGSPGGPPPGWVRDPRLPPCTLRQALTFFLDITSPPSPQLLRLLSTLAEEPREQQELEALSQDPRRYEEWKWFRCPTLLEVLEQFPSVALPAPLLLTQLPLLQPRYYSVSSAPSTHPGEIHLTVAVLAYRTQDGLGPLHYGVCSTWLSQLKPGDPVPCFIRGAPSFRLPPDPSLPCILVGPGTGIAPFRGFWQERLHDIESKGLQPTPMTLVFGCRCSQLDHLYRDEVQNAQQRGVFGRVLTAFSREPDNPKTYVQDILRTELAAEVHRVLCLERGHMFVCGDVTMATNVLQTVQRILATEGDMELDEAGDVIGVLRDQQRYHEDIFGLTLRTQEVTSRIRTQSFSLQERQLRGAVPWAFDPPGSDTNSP
Outline: (§1)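 Each enzyme (arginase, nNOS, eNOS, iNOS) tested with inhibitor at 1 mM; percent inhibition given as the mean ± SD of at least three independent experiments.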

Arginase-1 (Bos taurus) = molecular target: T2, Arginase-1 (Bos taurus) (UniProt Q2KJ64); experiment: Inhibition of bovine liver arginase at 1 mM using L-arginine as substrate measured after 30 mins by colder reagent based microplate reader assay relative to control; outline: as §1
T2 sequence (whole entry): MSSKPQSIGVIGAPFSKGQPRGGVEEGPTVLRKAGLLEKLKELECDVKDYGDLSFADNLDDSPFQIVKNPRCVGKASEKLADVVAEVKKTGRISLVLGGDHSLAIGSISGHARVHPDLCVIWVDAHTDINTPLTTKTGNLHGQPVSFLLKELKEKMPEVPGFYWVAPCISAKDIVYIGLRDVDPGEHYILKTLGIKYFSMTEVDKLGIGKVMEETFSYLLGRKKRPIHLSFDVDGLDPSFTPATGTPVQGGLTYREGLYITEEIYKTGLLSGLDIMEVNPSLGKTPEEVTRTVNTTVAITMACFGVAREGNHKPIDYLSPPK

[2] = molecular target: Nitric oxide synthase 1 (Homo sapiens) (UniProt P29475); experiment: Inhibition of neuronal NOS (unknown origin) assessed as formation of methemoglobin from oxyhemoglobin at 1 mM using L-arginine as substrate in presence of oxyhemoglobin and NADPH by UV-vis spectrophotometry relative to control; outline: as §1
Nitric oxide synthase 1 (Homo sapiens), sequence (P29475 whole entry): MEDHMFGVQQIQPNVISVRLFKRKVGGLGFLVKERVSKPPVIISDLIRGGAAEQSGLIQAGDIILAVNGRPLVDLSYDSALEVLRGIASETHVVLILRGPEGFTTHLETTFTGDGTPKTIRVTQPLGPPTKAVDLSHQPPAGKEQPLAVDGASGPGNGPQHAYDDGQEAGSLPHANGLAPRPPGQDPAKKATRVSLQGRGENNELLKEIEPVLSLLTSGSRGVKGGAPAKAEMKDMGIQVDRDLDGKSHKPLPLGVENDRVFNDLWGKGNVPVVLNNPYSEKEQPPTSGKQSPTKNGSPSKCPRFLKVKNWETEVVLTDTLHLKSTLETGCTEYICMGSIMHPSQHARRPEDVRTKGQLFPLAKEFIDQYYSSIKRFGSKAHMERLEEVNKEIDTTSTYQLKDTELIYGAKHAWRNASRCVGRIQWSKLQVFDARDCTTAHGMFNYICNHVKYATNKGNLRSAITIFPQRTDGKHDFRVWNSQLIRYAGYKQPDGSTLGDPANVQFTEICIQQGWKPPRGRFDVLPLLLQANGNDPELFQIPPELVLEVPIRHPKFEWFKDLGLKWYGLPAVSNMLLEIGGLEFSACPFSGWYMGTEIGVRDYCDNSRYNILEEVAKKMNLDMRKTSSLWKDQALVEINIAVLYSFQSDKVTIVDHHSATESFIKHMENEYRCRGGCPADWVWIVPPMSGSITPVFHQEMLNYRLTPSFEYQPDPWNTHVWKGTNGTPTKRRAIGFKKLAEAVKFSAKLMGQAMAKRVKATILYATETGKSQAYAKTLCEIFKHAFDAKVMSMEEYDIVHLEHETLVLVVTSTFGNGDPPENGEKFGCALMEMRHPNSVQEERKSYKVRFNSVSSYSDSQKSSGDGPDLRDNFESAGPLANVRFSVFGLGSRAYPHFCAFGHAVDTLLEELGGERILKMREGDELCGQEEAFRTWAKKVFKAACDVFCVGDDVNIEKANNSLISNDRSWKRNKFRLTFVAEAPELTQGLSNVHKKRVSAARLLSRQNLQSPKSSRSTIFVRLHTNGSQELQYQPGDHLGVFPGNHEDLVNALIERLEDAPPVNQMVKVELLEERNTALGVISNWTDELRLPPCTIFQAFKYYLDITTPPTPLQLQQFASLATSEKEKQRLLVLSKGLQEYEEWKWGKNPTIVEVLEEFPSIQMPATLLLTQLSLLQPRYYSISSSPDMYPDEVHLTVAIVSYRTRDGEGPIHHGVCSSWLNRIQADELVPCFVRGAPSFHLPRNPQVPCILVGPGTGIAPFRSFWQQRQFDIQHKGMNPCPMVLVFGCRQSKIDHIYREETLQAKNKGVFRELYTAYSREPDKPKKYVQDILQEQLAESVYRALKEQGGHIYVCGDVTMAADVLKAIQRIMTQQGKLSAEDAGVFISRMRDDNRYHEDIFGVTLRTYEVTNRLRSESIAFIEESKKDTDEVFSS

[3] = molecular target: T3, N(G),N(G)-dimethylarginine dimethylaminohydrolase 1 (Homo sapiens, UniProt O94760); experiment: Inhibition of 6xHis-tagged recombinant human DDAH1 expressed in Escherichia coli BL21 cells using NMMA as substrate measured after 30 mins by colder reagent based microplate reader assay
T3 sequence (O94760 whole entry): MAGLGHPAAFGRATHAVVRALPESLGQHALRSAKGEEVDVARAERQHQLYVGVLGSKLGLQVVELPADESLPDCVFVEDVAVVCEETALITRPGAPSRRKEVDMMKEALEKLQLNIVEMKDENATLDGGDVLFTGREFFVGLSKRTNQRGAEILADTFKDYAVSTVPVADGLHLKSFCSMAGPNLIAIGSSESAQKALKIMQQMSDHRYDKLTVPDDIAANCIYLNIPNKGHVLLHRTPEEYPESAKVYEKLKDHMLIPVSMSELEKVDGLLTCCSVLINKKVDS
Outline: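 Ki against hDDAH-1, given as the mean ± SD of at least two independent experiments.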

[4] = molecular target: Nitric oxide synthase, inducible (Homo sapiens) (UniProt P35228); experiment: Inhibition of iNOS (unknown origin) assessed as formation of methemoglobin from oxyhemoglobin at 1 mM using L-arginine as substrate in presence of oxyhemoglobin and NADPH by UV-vis spectrophotometry relative to control; outline: as §1
Nitric oxide synthase, inducible (Homo sapiens), sequence (P35228 whole entry): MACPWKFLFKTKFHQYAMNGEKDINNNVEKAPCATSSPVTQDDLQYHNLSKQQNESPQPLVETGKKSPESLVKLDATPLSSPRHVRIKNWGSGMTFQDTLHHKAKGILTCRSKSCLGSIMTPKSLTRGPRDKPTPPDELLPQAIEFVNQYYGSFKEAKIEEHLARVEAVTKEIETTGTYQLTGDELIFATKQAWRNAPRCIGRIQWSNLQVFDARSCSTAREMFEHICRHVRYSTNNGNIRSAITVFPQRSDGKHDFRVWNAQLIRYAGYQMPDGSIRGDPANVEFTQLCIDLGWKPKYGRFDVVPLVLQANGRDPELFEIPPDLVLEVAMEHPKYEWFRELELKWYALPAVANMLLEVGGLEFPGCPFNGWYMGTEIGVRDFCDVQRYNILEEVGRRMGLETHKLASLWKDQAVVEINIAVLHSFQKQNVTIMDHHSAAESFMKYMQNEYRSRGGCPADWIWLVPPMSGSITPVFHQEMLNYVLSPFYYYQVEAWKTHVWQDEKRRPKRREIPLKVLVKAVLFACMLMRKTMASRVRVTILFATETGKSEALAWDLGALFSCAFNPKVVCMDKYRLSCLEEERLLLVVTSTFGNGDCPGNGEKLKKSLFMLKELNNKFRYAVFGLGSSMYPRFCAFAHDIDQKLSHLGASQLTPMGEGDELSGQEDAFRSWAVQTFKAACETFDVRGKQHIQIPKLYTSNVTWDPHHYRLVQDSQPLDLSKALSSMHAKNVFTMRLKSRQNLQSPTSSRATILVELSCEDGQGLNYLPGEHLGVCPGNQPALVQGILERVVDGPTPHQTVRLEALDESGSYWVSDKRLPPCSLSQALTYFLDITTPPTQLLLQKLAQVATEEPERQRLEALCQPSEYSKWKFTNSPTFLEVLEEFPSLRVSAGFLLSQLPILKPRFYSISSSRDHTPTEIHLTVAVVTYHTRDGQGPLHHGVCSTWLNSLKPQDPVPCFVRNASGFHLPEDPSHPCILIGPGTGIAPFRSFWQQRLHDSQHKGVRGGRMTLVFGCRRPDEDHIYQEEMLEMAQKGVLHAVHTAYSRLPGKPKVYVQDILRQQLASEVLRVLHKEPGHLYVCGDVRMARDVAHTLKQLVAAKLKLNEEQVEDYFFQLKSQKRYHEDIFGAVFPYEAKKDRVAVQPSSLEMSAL

[5] = molecular target: T3, N(G),N(G)-dimethylarginine dimethylaminohydrolase 1; experiment: Inhibition of 6xHis-tagged recombinant human DDAH1 expressed in Escherichia coli BL21 cells at 1 mM using NMMA as substrate measured after 30 mins by colder reagent based microplate reader assay
HEK-293T [6] = experiment: Cytotoxicity against human HEK293T cells assessed as effect on cell number at 0.1 to 1000 uM incubated for overnight by DAPI staining based analysis
[7] = Prodrug conversion in porcine liver homogenate assessed as formation of N-(4-Aminobutyl)-N'-(2-methoxyethyl)guanidine formation at 3 mM and pH 6 preincubated for 3 mins followed by NADH addition measured after 20 mins under aerobic conditions by RP-HPLC analysis; format: ADME, tissue-based, Sus scrofa; conditions: pig, tissue homogenate, pH 6, 20 min, 3000 µM
Outline: (§2)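 Prodrug incubated with porcine liver subcellular fractions (homogenate, mitochondria, outer mitochondrial membrane vesicles). The formed guanidine was quantified by HPLC after precolumn o-phthalaldehyde derivatization. Data are means ± SD of biological triplicates.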

[8] = Chemical stability of compound at 250 uM in phosphate buffer at pH 2 to 9 and 37 degree C after 24 hrs by RP-HPLC analysis; format: physicochemical; conditions: pH 2, 24 h
HEK-293T [9] = experiment: Cytotoxicity against human HEK293T cells assessed as effect on cell viability by measuring ATP content at 0.1 to 1000 uM incubated for overnight by CellTiter-Glo luminescent analysis; format: cell-based
[10] = Prodrug conversion in porcine liver mitochondrial membrane vesicles assessed as N-(4-Aminobutyl)-N'-(2-methoxyethyl)guanidine formation at 3 mM and pH 6 preincubated for 3 mins followed by NADH addition measured after 20 mins under aerobic conditions by RP-HPLC analysis; format: ADME, cell membranes, Sus scrofa, Mitochondrial membrane vesicle; conditions: pig, pH 6, 20 min, 3000 µM; outline: as §2
[11] = Prodrug conversion in porcine liver mitochondria assessed as N-(4-Aminobutyl)-N'-(2-methoxyethyl)guanidine formation at 3 mM and pH 6 preincubated for 3 mins followed by NADH addition measured after 20 mins under aerobic conditions by RP-HPLC analysis; format: ADME, Sus scrofa; conditions: pig, pH 6, 20 min, 3000 µM; outline: as §2
[12] = molecular target: T4, Mitochondrial amidoxime reducing component 2 (Homo sapiens, UniProt Q969Z3); experiment: Substrate activity at human recombinant mARC2 expressed in Escherichia coli assessed as enzyme-mediated N-(4-Aminobutyl)-N'-(2-methoxyethyl)guanidine formation at 3 mM and pH 6 preincubated for 3 mins followed by NADH addition measured after 20 mins under aerobic conditions by RP-HPLC analysis; format: ADME; conditions: pH 6, 20 min, 3000 µM
T4 sequence (Q969Z3 whole entry): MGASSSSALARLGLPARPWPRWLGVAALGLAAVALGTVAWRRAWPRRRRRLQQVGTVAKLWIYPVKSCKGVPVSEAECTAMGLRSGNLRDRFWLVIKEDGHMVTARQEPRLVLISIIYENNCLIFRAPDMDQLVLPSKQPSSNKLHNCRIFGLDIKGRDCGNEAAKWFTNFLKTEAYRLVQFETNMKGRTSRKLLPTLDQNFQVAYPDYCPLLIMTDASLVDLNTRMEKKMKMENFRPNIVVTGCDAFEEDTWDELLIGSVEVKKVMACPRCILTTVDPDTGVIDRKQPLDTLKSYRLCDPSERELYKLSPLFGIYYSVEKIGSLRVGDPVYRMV
Outline: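 Incubation used the reconstituted, heterologously expressed human mARC-2 N-reductive system. The guanidine product was measured by HPLC after precolumn derivatization with o-phthalaldehyde.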

Row | inhibition [1] [%] | inhibition (Arginase-1 (Bos taurus)) [%] | inhibition [2] [%] | Ki [3] [µM] | inhibition [4] [%] | SMILES | also measured
1 | 19 | 20 | 0 | 2760 | 4 | COCCNC(=N)NCCC(C)C | 
2 |  | 29 |  |  | 0 | COCCNC(=N)NCCC[C@H](N)C(=O)O | 
3 | 0 | 15 | 0 | 2810 | 21 | CCCCCNC(=N)NCCOC | 
4 | 13 | 11 | 0 |  | 0 | COCCNC(=N)NCCCCN | Activity (HEK-293T [6]): Non-Toxic; Activity (HEK-293T [9]): Non-Toxic
5 | 13 | 35 | 5 | 489 | 2 | COCCNC(=N)NCCCCC(=O)O | 
6 |  |  |  | 1 |  | COCCNC(=N)NCCC[C@H](N)C(=O)NS(C)(=O)=O | 

The next lines start with the compound.

Row | SMILES | inhibition [1] [%] | inhibition (Arginase-1 (Bos taurus)) [%] | inhibition [2] [%] | Ki [3] [µM] | inhibition [4] [%] | also measured
7 | COCCC(=N)NCCC[C@H](N)C(=O)O | 54 | 43 | 65 | 9 | 50 | 
8 | COCCCC(=N)NCC[C@H](N)C(=O)O | < 20 | < 20 | < 20 |  | < 20 | inhibition [5]: < 20%
9 | COCCCC(=N)NCCC[C@H](N)C(=O)O | 29 | 20 | 35 | 156 | 26 | 
10 | C=CCC(=N)NCCCCN | 56 | 6 | 99 | 768 | 100 | 
11 | C=CCCNC(=N)NCCCCN | 35 | 0 | 5 | 59 | 23 | 
12 | COCCN/C(=N/O)NCCCCN |  |  |  |  |  | Activity (HEK-293T [6]): Non-Toxic; Drug metabolism [7]: Metabolite_Detected; Stability [8]: Stable; Activity (HEK-293T [9]): Non-Toxic; Drug metabolism [10]: Metabolite_Detected; Drug metabolism [11]: Metabolite_Detected; Activity [12]: Active
13 | COCC(=N)NCCCCN | 44 | 21 | 78 | 983 | 42 | 
14 | C=CCC(=N)NCCC[C@H](N)C(=O)O |  | 76 |  |  |  | 
15 | COCC(=N)NCCC[C@H](N)C(=O)O | 89 | 22 | 93 | 73 | 75 | 
16 | COCCCC(=N)NCCCCN | 36 | 14 | 7 |  | 15 | inhibition [5]: < 20%
17 | COCCC(=N)NCCCCN | 28 | 22 | 19 | 1450 | 16 | 
18 | C=CCCNC(=N)NCCC[C@H](N)C(=O)O |  | 70 |  |  |  | 
19 | N=C(CCl)NCCC[C@H](N)C(=O)O |  |  |  | 1.3 |  | 
